# Assay results: ChEMBL document CHEMBL6153064, “Structure-based discovery of novel diarylpyrimidines as potent and selective Non-Nucleoside reverse transcriptase inhibitors: From CH(CN)-Biphenyl-Diarylpyrimidines to CNNH2-Biphenyl-Diarylpyrimidines” (Eur J Med Chem, 2025)
# Legend:
# [1] = system: Human immunodeficiency virus 1; test: Antiviral activity against wild type HIV-1 IIIB infected in human MT4 cells […]; format: functional, organism-based; details: Human immunodeficiency virus 1, IIIB
# [2] = Cytotoxicity against human MT4 cells by MTT assay; format: toxicity, cell-based
# [3] = Selectivity index, ratio of CC50 for cytotoxicity against human MT4 cells to EC50 for antiviral activity against wild type HIV-1 IIIB infected in human MT4 cells; format: toxicity, cell-based; details: read-out: Ratio CC50/EC50
# Procedure, shortened: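 Selectivity index calculated as CC50/EC50 ratio, both values from MTT viability readout in MT-4 cells, antiviral arm using wild-type HIV-1 IIIB.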
# [4] = system: Human immunodeficiency virus 1; test: Antiviral activity against HIV-1 harboring L100I mutant infected in human MT4 cells […]; format: functional, organism-based; details: Human immunodeficiency virus 1, MT4
# [5] = system: Human immunodeficiency virus 1; test: Antiviral activity against HIV-1 harboring K103N mutant infected in human MT4 cells […]; format: functional, organism-based; details: Human immunodeficiency virus 1, MT4
# [6] = system: Human immunodeficiency virus 1; test: Antiviral activity against HIV-1 harboring Y181C mutant infected in human MT4 cells […]; format: functional, organism-based; details: Human immunodeficiency virus 1, MT4
# [7] = system: Human immunodeficiency virus 1; test: Antiviral activity against HIV-1 harboring E138K mutant infected in human MT4 cells […]; format: functional, organism-based; details: Human immunodeficiency virus 1, MT4
# [8] = system: Human immunodeficiency virus 1; test: Potency index, ratio of Efavirenz EC50 to test compound EC50 for antiviral activity against HIV-1 harboring K103N mutant infected in human MT4 cells […]; format: functional
# [9] = system: Human immunodeficiency virus 1; test: Potency index, ratio of Efavirenz EC50 to test compound EC50 for antiviral activity against HIV-1 harboring Y188L mutant infected in human MT4 cells […]; format: functional
# [10] = system: Human immunodeficiency virus 1; test: Potency index, ratio of Nevirapine EC50 to test compound EC50 for antiviral activity against HIV-1 harboring E138K mutant infected in human MT4 cells […]; format: functional
# [11] = biological target: Human immunodeficiency virus type 1 reverse transcriptase (Human immunodeficiency virus 1, UniProt Q72547); test: Inhibition of wild type HIV-1 Reverse transcriptase
# [12] = Stability in human plasma assessed as parent compound remaining measured immediately; format: ADME, cell-free; details: read-out: Stability
# [13] = Stability in human plasma assessed as parent compound remaining measured at 15 mins; format: ADME, cell-free; details: read-out: Stability
# [14] = Stability in human plasma assessed as parent compound remaining measured at 30 mins; format: ADME, cell-free; details: read-out: Stability
# [15] = Stability in human plasma assessed as parent compound remaining measured at 60 mins; format: ADME, cell-free; details: read-out: Stability
# [16] = Stability in human plasma assessed as parent compound remaining measured at 120 mins; format: ADME, cell-free; details: read-out: Stability
# [17] = Stability in human plasma assessed as parent compound remaining measured at 300 mins; format: ADME, cell-free; details: read-out: Stability
# [18] = Stability in human plasma assessed as half life; format: ADME, cell-free
# [19] = Metabolic stability in human liver microsomes assessed as half life; format: ADME, Microsome
# Procedure, shortened: (§1)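 Incubation with human liver microsomes; half-life obtained from depletion fit (R² reported), intrinsic clearance expressed per mg microsomal protein (μL/min/mg) and scaled to liver (mL/min/kg).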
# [20] = Metabolic stability in human microsomes assessed as intrinsic clearance; format: ADME, Microsome; details: read-out: CLH; procedure, shortened: as §1
# [21] = Acute toxicity in ICR mouse at 2 g/Kg, po measured for 2 weeks; format: organism-based; details: in vivo, 2000 mg/kg, 336 h
# Procedure, shortened: (§2)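 Healthy female and male ICR mice were given a single oral dose of 2 g/kg. Growth, death and toxic symptoms were followed over 2 weeks and compared with a control group.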
# [22] = Acute toxicity in ICR mouse assessed as animal death at 2 g/Kg, po measured for 2 weeks; format: organism-based; details: in vivo, 2000 mg/kg, 336 h; procedure, shortened: as §2
# [23] = Acute toxicity in ICR mouse assessed as adverse symptoms at 2 g/Kg, po measured for 2 weeks; format: organism-based; details: in vivo, 2000 mg/kg, 336 h; procedure, shortened: as §2
# [24] = Acute toxicity in ICR mouse assessed as change in ALT level at 2 g/Kg, po measured after 14 days; format: organism-based; details: in vivo, 2000 mg/kg, 336 h, time 14 day
# Procedure, shortened: (§3)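 ICR mice of both sexes received a single oral 2 g/kg dose. On day 14 after dosing, blood was examined for ALT, AST, CREA, UREA and CKMB and compared with control groups.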
# [25] = Acute toxicity in ICR mouse assessed as change in AST level at 2 g/Kg, po measured after 14 days; format: organism-based; details: in vivo, 2000 mg/kg, 336 h, time 14 day; procedure, shortened: as §3
# [26] = Acute toxicity in ICR mouse assessed as change in CREA level at 2 g/Kg, po measured after 14 days; format: organism-based; details: in vivo, 2000 mg/kg, 336 h, time 14 day; procedure, shortened: as §3
# [27] = Acute toxicity in ICR mouse assessed as change in UREA level at 2 g/Kg, po measured after 14 days; format: organism-based; details: in vivo, 2000 mg/kg, 336 h, time 14 day; procedure, shortened: as §3
# [28] = Acute toxicity in ICR mouse assessed as change in CKMB level at 2 g/Kg, po measured after 14 days; format: organism-based; details: in vivo, 2000 mg/kg, 336 h, time 14 day; procedure, shortened: as §3
# [29] = Acute toxicity in ICR mouse assessed as brain lesion at 2 g/Kg, po measured after 14 days; format: organism-based; details: in vivo, 2000 mg/kg, 336 h, time 14 day
# Procedure, shortened: (§4)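 ICR mice, female and male, received one oral 2 g/kg dose. On day 14 after dosing they were dissected, and organs were examined by histopathology against a control group.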
# [30] = Acute toxicity in ICR mouse assessed as heart lesion at 2 g/Kg, po measured after 14 days; format: organism-based; details: in vivo, 2000 mg/kg, 336 h, time 14 day; procedure, shortened: as §4
# [31] = Acute toxicity in ICR mouse assessed as liver lesion at 2 g/Kg, po measured after 14 days; format: organism-based; details: in vivo, 2000 mg/kg, 336 h, time 14 day; procedure, shortened: as §4
# [32] = Acute toxicity in ICR mouse assessed as spleen lesion at 2 g/Kg, po measured after 14 days; format: organism-based; details: in vivo, 2000 mg/kg, 336 h, time 14 day; procedure, shortened: as §4
# [33] = Acute toxicity in ICR mouse assessed as lung lesion at 2 g/Kg, po measured after 14 days; format: organism-based; details: in vivo, 2000 mg/kg, 336 h, time 14 day; procedure, shortened: as §4
# [34] = Acute toxicity in ICR mouse assessed as […] kidney at 2 g/Kg, po measured after 14 days; format: organism-based; details: in vivo, 2000 mg/kg, 336 h, time 14 day; procedure, shortened: as §4
# [35] = system: Human immunodeficiency virus 1; test: Antiviral activity against HIV-1 harboring Y188L mutant infected in human MT4 cells assessed as inhibition of virus-induced cytopathic effect by MTT assay; details: Human immunodeficiency virus 1, MT4
compound,measurement,setting,value
COc1cc(-c2ccc(C#N)cc2)ccc1/C(=N\N)c1ccnc(Nc2ccc(C#N)cc2)n1,EC50,[1],0.005 µM
same,CC50,[2],54 µM
same,selectivity ratio,[3],11000
same,EC50,[4],0.007 µM
same,EC50,[5],0.01 µM
same,EC50,[6],0.022 µM
same,EC50,[7],0.021 µM
same,Ratio EC50,[8],8.6
same,Ratio EC50,[9],2
same,Ratio EC50,[10],7.5
same,IC50,[11],0.081 µM
same,remaining at 0 min,[12],100%
same,remaining at 0.25 h,[13],104%
same,remaining at 0.5 h,[14],101%
same,remaining at 1 h,[15],101%
same,remaining at 2 h,[16],98.2%
same,remaining at 5 h,[17],94.7%
same,half-life,[18],> 300 min
same,half-life,[19],37.5 min
same,microsomal CLint,[20],37 µL/min/mg
same,Activity,[21],Non-toxic
same,Activity,[22],Non-toxic
same,Activity,[23],Non-toxic
same,Activity,[24],Non-toxic
same,Activity,[25],Non-toxic
same,Activity,[26],Non-toxic
same,Activity,[27],Non-toxic
same,Activity,[28],Non-toxic
same,Activity,[29],Non-toxic
same,Activity,[30],Non-toxic
same,Activity,[31],Non-toxic
same,Activity,[32],Non-toxic
same,Activity,[33],Non-toxic
same,Activity,[34],Non-toxic
same,EC50,[35],0.148 µM
